Reference: article PMC10160980 (Proceedings of the National Academy of Sciences of the …, 2023)

How the values were obtained:
MDA-MB-231 cells [1] = assay: Matrigel cultures, MDA-MB-231; type: cell-based, human; conditions: 100 μM for 2 days, culture 7 days
MDA-MB-231 cells [2] = assay: Cell viability assay; type: cell-based, human; conditions: up to 100 μM, 24 h
Procedure, shortened: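 Cell viability was measured after 24 h incubation with test compound at indicated concentrations. IC50 was derived from the concentration-response data. Mean ± SEM, N ≥ 3.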

[3] = system: Akt phosphorylation at S473 in HeLa cells; assay: EGF-stimulated Akt activation; type: cell-based, human; conditions: EGF 50 nM, 5 min
Procedure, shortened: (§1)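 Cells were preincubated with a range of test compound concentrations, then stimulated with EGF for 5 min (1.6 nM for MDA-MB-231, 50 nM for HeLa). Cells were then lysed and Akt activation was read by immunoblotting.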

MCF-10A cells [4] = assay: Cell viability assay, MCF-10A; type: cell-based, human; conditions: 100 μM, 24 h
Procedure, shortened: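 Single-concentration viability screen at 100 μM in MCF-10A cells, run alongside MDA-MB-231 and MCF-7. Values are the mean of N = 3.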

[5] = system: Akt activation upon stimulation of the GPCR CXCR4 in MDA-MB-231 cells; assay: SDF-1α-stimulated Akt activation; type: cell-based, human; conditions: SDF-1α 100 ng/mL, 10 min; IGGi-11me 100 μM; PTX 100 ng/mL
MDA-MB-231 cells (CXCR4) = assay: SDF-1α mediated cell migration, MDA-MB-231; type: cell-based, human; conditions: SDF-1α as chemoattractant; up to 100 μM
Hs578T cells = assay: Tumor cell migration, Hs578T; type: cell-based, human; conditions: 1-100 μM
Procedure, shortened: (§2)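 Chemotactic migration toward FBS was measured in a modified Boyden chamber across a range of test compound concentrations. IC50 was derived from the concentration–response data. Results are mean ± SEM (N ≥ 3).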

BT-549 cells = assay: Tumor cell migration, BT-549; type: cell-based, human; conditions: 1-100 μM
Procedure, shortened: as §2

MDA-MB-231 cells [6] = type: cell-based, human
[7] = system: GIV-depleted (shGIV) HeLa cells; assay: Tumor cell migration, GIV-depleted HeLa; type: cell-based, human
Procedure, shortened: (§3)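 GIV-depleted (shGIV) and matched control (shControl) cells were run side by side in a modified Boyden-chamber assay of chemotactic migration toward FBS with test compound. Results are mean ± SEM (N ≥ 3).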

[8] = system: Akt phosphorylation at S473 in MDA-MB-231 cells; assay: EGF-stimulated Akt activation; type: cell-based, human
Procedure, shortened: as §1

GIV binding to Gαi3 = GIV binding to Gαi3 (Rattus norvegicus, UniProt P08753); assay: Fluorescence polarization
[9] = system: Akt activation in GIV-depleted cells (shGIV); assay: EGF-stimulated Akt activation in GIV-depleted cells; type: cell-based, human; conditions: 100 μM
Procedure, shortened: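 GIV-depleted (shGIV) and control (shControl) cells were handled the same way: preincubation with test compound, EGF stimulation for 5 min, lysis, then immunoblotting for Akt activation.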

[10] = Hydrolytic processing of IGGi-11me by cytosolic fraction of MDA-MB-231 cells; type: in vitro ADME, human; conditions: 2 hours, 37 °C
[11] = system: endogenous β-adrenergic receptors (cAMP via Gαs); assay: Luminescence-based cAMP; type: cell-based, human; conditions: 100 μM; isoproterenol 100 nM; HEK293T
Procedure, shortened: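 HEK293T cells expressing the Glosensor luminescent cAMP sensor plus α2A-AR or GABA_BR were pretreated with test compound (100 μM) or DMSO. They were then stimulated with isoproterenol (100 nM), with or without prestimulation by brimonidine (1 μM) or GABA (100 μM). Luminescence was recorded. Mean ± SEM, N ≥ 3; ANOVA.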

[12] = system: GIV-depleted (shGIV) MDA-MB-231 cells; assay: Tumor cell migration, GIV-depleted MDA-MB-231; type: cell-based, human; conditions: 100 μM
Procedure, shortened: as §3

MCF-10A cells [13] = assay: Matrigel cultures, MCF-10A; type: cell-based, human; conditions: 100 μM
Stability in plasma = type: in vitro ADME; conditions: preliminary results
MDA-MB-231 cells [14] = assay: Growth of pretreated MDA-MB-231 cells on plastic dishes; type: cell-based, human; conditions: cells treated overnight with 100 μM
GIV–Gαi3 binding = GIV–Gαi3 binding (Rattus norvegicus, UniProt P08753); conditions: cell-free systems; cited from earlier work
Sequence of GIV–Gαi3 binding (P08753 whole entry): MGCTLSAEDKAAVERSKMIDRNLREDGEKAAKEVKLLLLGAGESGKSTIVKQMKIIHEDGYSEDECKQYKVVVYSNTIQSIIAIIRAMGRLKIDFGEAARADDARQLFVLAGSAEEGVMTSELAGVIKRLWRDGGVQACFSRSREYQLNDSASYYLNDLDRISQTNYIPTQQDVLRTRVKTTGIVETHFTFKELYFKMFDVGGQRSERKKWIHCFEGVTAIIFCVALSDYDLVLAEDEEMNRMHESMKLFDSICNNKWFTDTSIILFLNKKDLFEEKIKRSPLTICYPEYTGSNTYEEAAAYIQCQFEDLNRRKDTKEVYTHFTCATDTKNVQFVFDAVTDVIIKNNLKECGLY

Sequence of GIV binding to Gαi3 (P08753 whole entry): as above

Q: With `COC(=O)CCCN(C)S(=O)(=O)c1ccc2c(c1)Cc1cc(S(=O)(=O)N(C)CCCC(=O)OC)ccc1-2` [IGGi-11me] as the compound, how does the “growth of MDA-MB-231 cells in Matrigel cultures” value (MDA-MB-231 cells [1]) read?
A: The value was “overall reduction of cell growth”.

Q: What about the “viability of MDA-MB-231 cells” value (MDA-MB-231 cells [2]) of the same compound?
A: Its value is “did not affect the viability”.

Q: And the “EGF-stimulated phosphorylation of Akt at S473, HeLa” value [3]?
A: The value was “reduced, in a dose-dependent manner, the phosphorylation of Akt at S473”.

Q: And the “viability of MCF-10A cells” value (MCF-10A cells [4])?
A: Its value is “did not affect the viability”.

Q: And the “SDF-1α-stimulated Akt activation, MDA-MB-231” value [5]?
A: Its value is “does not block Akt activation”.

Q: What about the “MDA-MB-231 cell migration toward SDF-1α” value (MDA-MB-231 cells (CXCR4)) of the same compound?
A: Its value is “did not affect MDA-MB-231 cell migration”.

Q: What about the “inhibition of Hs578T cell migration” value (Hs578T cells) of the same compound?
A: The value was “potency similar to that seen for MDA-MB-231 cells”.

Q: What about the “inhibition of BT-549 cell migration” value (BT-549 cells) of the same compound?
A: The value was “potency similar to that seen for MDA-MB-231 cells”.

Q: What about the “inhibition of MDA-MB-231 cell migration, dose dependence” value (MDA-MB-231 cells [6]; FBS as chemoattractant, 1-100 μM, preincubation) of the same compound?
A: The value was “efficiently reduced their ability to migrate”.

Q: What about the “potency on migration of MDA-MB-231 relative to MCF-7” value (MDA-MB-231 cells [6]; GIV^High vs GIV^Low) of the same compound?
A: The value was “approximately four times more potent”.

Q: What about the “cell migration of GIV-depleted HeLa cells” value [7] of the same compound?
A: Its value is “inhibition of tumor cell migration is lost upon depletion of GIV”.

Q: And the “EGF-stimulated phosphorylation of Akt at S473, MDA-MB-231” value ([8]; EGF 1.6 nM, 5 min, PTX 100 ng/mL)?
A: The value was “reduced, in a dose-dependent manner, the phosphorylation of Akt at S473”.

Q: What about the “total amount of GIV or Gαi” value ([8]; immunoblot) of the same compound?
A: The value was “did not change the total amount of GIV or Gαi”.

Q: What about the “potency as inhibitor of GIV–Gαi3 binding relative to IGGi-11, FP” value (GIV binding to Gαi3) of the same compound?
A: The value was “lower potency compared to IGGi-11”.

Q: And the “EGF-stimulated Akt activation in GIV-depleted cells” value [9]?
A: The value was “failed to further reduce Akt activation in GIV-depleted cells”.

Q: And the “conversion to IGGi-11 by cellular esterases” value [10]?
A: Its value is “converted to IGGi-11 by esterases present in the cytosol of MDA-MB-231 cells”.

Q: And the “cAMP response to isoproterenol in the absence of Gi-mediated regulation” value [11]?
A: Its value is “had no effect”.

Q: And the “cell migration of GIV-depleted MDA-MB-231 cells” value [12]?
A: The value was “had no effect on MDA-MB-231 cell migration upon GIV depletion”.

Q: What about the “growth of MCF-10A cells in Matrigel cultures” value (MCF-10A cells [13]) of the same compound?
A: Its value is “did not affect the growth of nontransformed MCF-10A breast cells in Matrigel cultures”.

Q: And the stability in plasma (Stability in plasma)?
A: The stability in plasma was “rapidly degraded in plasma”.

Q: What about the “growth of pretreated MDA-MB-231 cells on plastic dishes” value (MDA-MB-231 cells [14]) of the same compound?
A: Its value is “had no effect”.

Q: With `O=C(Nc1cccc(C(=O)Nc2ccc(S(=O)(=O)O)c3cc(S(=O)(=O)O)cc(S(=O)(=O)O)c23)c1)Nc1cccc(C(=O)Nc2ccc(S(=O)(=O)O)c3cc(S(=O)(=O)O)cc(S(=O)(=O)O)c23)c1` [NF023] as the compound, how does the “disruption of the GIV–Gαi interaction” value (GIV–Gαi3 binding) read?
A: Its value is “disrupts the GIV–Gαi interaction”.
